# Experimental data reported in ChEMBL document CHEMBL2177000, “Pharmacokinetic optimization of class-selective histone deacetylase inhibitors and identification of associated candidate predictive biomarkers of hepatocellular carcinoma tumor response” (J Med Chem, 2012).
# Assays:
# [1] = Oral bioavailability in BALB/C mouse at 10 mg/kg by LC-MS/MS method; type: ADME, organism-based; settings: BALB/C, in vivo
# Outline: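 Bioavailability from single-dose iv (2 mg/kg, 5% DMSO/40% PEG400/55% saline) and oral gavage (10 mg/kg, 0.445% microcrystalline cellulose microsuspension) studies in BALB/C nude mice (N = 16 per arm); plasma at eight (po) or nine (iv) time points, LC-MS/MS, noncompartmental analysis.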
# [2] = Clearance in BALB/C mouse at 10 mg/kg, po or 2 mg/kg, iv by LC-MS/MS method; type: ADME, organism-based; settings: in vivo
# Outline: (§1)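 Female-unspecified BALB/C nude mice (15−20 g, N = 16 per arm); iv bolus 2 mg/kg in 5% DMSO/40% PEG400/55% saline and/or oral gavage 10 mg/kg as 0.445% microcrystalline cellulose microsuspension. Blood sampled at nine (iv) or eight (po) time points into sodium heparin tubes; plasma by LC-MS/MS; noncompartmental analysis.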
# [3] = Clearance in mouse liver microsomes at 1 uM incubated for 10 mins by LC-MS/MS method; type: ADME, Microsome
# Outline: (§2)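 Liver microsomes (human or mouse, 0.5 mg/mL) in 100 mM potassium phosphate pH 7.4 with 1 μM compound, prewarmed 10 min at 37 °C, started with NADPH (10 mM); stopped at 0, 3, 6, 9, 15, 30 min with ice-cold methanol containing tolbutamide internal standard; LC-MS/MS. Hepatic clearance (mL/min/kg) calculated from intrinsic clearance.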
# [4] = biological target: Histone deacetylase (Homo sapiens) (UniProt Q13547+O15379+Q9UBN7+Q92769+Q9UQL6+Q8WUI4+Q9BY41+Q96DB2+P56524+Q9UKV0+Q969S8); experiment: Inhibition of Class 1 histone deacetylase in human HeLa cells assessed as induction in p21 protein expression at 3 uM incubated for 16 hrs by luciferase reporter gene assay relative to HDAC inhibitor entinostat; type: cell-based; set-up: scale not given: the % may be the effect or the level left
# [5] = Solubility in 50 mM phosphate buffer at pH 6.5 by HPLC method; type: physicochemical
# Outline: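 10 mM DMSO stock dried, residue redissolved in 50 mM phosphate buffer pH 6.5, stirred 1 h and shaken 2 h, left overnight, filtered and analysed by HPLC against calibration standards of 50−500 μM diluted from the DMSO stock.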
# [6] = Volume of distribution at steady state in BALB/C mouse at 10 mg/kg, po or 2 mg/kg, iv by LC-MS/MS method; type: ADME, organism-based; set-up: unit not given here; settings: in vivo, read-out: Vdss
# Outline: (§3)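 Single-dose PK: iv bolus 2 mg/kg in 5% DMSO/40% PEG400/55% saline and/or oral gavage 10 mg/kg as 0.445% microcrystalline cellulose microsuspension; BALB/C nude mice (15−20 g, N = 16 per arm) or male Sprague−Dawley rats (250 ± 20 g, N = 3). Blood at eight (po) or nine (iv) time points into sodium heparin, plasma by LC-MS/MS, noncompartmental analysis.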
# [7] = AUC in BALB/C mouse at 10 mg/kg, po or 2 mg/kg, iv by LC-MS/MS method; type: ADME, organism-based, Plasma; settings: BALB/C, plasma; outline: as §1
# [8] = Half life in BALB/C mouse at 10 mg/kg, po or 2 mg/kg, iv by LC-MS/MS method; type: ADME, organism-based; settings: BALB/C, in vivo; outline: as §1
# [9] = Cmax in BALB/C mouse at 10 mg/kg, po or 2 mg/kg, iv by LC-MS/MS method; type: ADME, organism-based; settings: BALB/C, in vivo; outline: as §1
# [10] = Tmax in BALB/C mouse at 10 mg/kg, po or 2 mg/kg, iv by LC-MS/MS method; type: ADME, organism-based; settings: BALB/C, in vivo; outline: as §3
# [11] = Clearance in human liver microsomes at 1 uM incubated for 10 mins by LC-MS/MS method; type: ADME, Microsome; outline: as §2
# [12] = Oral bioavailability in BALB/C mouse at 5 mg/kg by LC-MS/MS method; type: ADME, organism-based; settings: in vivo
# Outline: (§4)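 BALB/C nude mice (15−20 g) given 5 mg/kg po and 1 mg/kg iv; blood collected at eight (po) or nine (iv) time points into sodium heparin tubes, plasma stored at −20 °C, measured by LC-MS/MS and analysed noncompartmentally.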
# [13] = Volume of distribution at steady state in BALB/C mouse at 5 mg/kg, po or 1 mg/kg, iv by LC-MS/MS method; type: ADME, organism-based; settings: in vivo, read-out: Vdss
# Outline: (§5)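 Nude-mouse PK at reduced doses, 1 mg/kg iv bolus (5% DMSO, 40% PEG400, 55% saline) and 5 mg/kg oral gavage (microcrystalline cellulose microsuspension); plasma from serial heparinized blood samples (eight po, nine iv time points) quantified by LC-MS/MS, parameters by noncompartmental methods.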
# [14] = Clearance in BALB/C mouse at 5 mg/kg, po or 1 mg/kg, iv by LC-MS/MS method; type: ADME, organism-based; settings: in vivo; outline: as §4
# [15] = AUC in BALB/C mouse at 5 mg/kg, po or 1 mg/kg, iv by LC-MS/MS method; type: ADME, organism-based; settings: plasma; outline: as §4
# [16] = Half life in BALB/C mouse at 5 mg/kg, po or 1 mg/kg, iv by LC-MS/MS method; type: ADME, organism-based; settings: in vivo; outline: as §4
# [17] = Cmax in BALB/C mouse at 5 mg/kg, po or 1 mg/kg, iv by LC-MS/MS method; type: ADME, organism-based; settings: in vivo; outline: as §4
# [18] = Tmax in BALB/C mouse at 5 mg/kg, po or 1 mg/kg, iv by LC-MS/MS method; type: ADME, organism-based; settings: in vivo; outline: as §5
# [19] = biological target: T1, Cytochrome P450 1A2 (Homo sapiens, UniProt P05177); experiment: Inhibition of CYP1A2 in human liver microsomes in presence of NADPH by LC-MS/MS method; type: ADME, Microsome
# T1 sequence (P05177 whole entry): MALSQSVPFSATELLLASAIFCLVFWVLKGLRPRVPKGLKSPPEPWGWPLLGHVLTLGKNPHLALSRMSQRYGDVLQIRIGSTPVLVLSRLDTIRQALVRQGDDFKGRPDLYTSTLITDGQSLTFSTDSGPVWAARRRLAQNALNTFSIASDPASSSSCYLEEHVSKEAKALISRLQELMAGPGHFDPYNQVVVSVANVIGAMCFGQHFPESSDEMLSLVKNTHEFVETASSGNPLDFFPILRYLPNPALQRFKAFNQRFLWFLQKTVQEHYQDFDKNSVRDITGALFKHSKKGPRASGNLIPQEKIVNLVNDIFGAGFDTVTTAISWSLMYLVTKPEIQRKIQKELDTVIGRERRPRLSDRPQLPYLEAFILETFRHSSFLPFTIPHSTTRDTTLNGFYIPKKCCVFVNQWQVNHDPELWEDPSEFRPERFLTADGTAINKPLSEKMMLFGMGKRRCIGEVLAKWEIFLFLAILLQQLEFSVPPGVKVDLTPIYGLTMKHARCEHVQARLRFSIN
# [20] = biological target: Cytochrome P450 2C19 (Homo sapiens, UniProt P33261); experiment: Inhibition of CYP2C19 in human liver microsomes in presence of NADPH by LC-MS/MS method; type: ADME, Microsome
# Sequence of Cytochrome P450 2C19 (P33261 whole entry): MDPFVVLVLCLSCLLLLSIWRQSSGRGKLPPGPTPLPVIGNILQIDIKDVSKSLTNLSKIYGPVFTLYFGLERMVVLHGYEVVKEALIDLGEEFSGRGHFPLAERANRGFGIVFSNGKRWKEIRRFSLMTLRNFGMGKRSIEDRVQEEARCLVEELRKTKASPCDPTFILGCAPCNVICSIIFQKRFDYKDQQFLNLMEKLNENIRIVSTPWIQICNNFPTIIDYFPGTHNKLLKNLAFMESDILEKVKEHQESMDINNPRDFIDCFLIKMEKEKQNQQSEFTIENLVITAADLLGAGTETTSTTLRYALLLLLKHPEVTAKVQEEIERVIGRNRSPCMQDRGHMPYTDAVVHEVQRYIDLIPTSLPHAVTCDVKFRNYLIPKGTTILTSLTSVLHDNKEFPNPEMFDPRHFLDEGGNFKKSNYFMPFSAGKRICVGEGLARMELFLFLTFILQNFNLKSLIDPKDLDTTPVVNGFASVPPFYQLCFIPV
# [21] = biological target: Cytochrome P450 2C9 (Homo sapiens, UniProt P11712); experiment: Inhibition of CYP2C9 in human liver microsomes in presence of NADPH by LC-MS/MS method; type: ADME, Microsome
# Sequence of Cytochrome P450 2C9 (P11712 whole entry): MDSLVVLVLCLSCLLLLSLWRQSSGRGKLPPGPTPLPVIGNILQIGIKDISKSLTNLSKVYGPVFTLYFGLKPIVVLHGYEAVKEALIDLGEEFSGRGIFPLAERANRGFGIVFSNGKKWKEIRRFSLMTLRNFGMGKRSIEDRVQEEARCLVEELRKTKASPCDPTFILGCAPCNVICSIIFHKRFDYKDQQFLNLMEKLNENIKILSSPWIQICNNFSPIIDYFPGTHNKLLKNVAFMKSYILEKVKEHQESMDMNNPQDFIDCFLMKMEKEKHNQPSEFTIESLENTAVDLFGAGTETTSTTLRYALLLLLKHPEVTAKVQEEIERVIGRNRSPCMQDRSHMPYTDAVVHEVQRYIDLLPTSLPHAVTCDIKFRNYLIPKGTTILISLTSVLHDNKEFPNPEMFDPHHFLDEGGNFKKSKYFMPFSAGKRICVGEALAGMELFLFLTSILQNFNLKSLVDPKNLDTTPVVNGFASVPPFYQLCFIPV
# [22] = biological target: Cytochrome P450 3A4 (Homo sapiens, UniProt P08684); experiment: Inhibition of CYP3A4 in human liver microsomes in presence of NADPH by LC-MS/MS method; type: ADME, Microsome
# Sequence of Cytochrome P450 3A4 (P08684 whole entry): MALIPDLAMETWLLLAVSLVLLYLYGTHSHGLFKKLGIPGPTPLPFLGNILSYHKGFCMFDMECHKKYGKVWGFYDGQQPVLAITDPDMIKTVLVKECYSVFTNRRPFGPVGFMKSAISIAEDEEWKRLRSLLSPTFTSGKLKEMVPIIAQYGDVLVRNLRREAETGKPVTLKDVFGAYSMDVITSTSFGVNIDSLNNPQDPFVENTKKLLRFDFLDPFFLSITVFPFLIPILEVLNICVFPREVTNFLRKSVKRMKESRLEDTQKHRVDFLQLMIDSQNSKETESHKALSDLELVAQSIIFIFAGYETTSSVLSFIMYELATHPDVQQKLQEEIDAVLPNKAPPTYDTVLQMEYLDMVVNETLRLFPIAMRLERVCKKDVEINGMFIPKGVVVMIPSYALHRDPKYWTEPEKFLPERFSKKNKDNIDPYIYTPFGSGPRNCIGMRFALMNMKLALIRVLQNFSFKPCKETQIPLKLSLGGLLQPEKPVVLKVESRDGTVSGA
# [23] = biological target: Cytochrome P450 2D6 (Homo sapiens, UniProt P10635); experiment: Inhibition of CYP2D6 in human liver microsomes in presence of NADPH by LC-MS/MS method; type: ADME, Microsome
# Sequence of Cytochrome P450 2D6 (P10635 whole entry): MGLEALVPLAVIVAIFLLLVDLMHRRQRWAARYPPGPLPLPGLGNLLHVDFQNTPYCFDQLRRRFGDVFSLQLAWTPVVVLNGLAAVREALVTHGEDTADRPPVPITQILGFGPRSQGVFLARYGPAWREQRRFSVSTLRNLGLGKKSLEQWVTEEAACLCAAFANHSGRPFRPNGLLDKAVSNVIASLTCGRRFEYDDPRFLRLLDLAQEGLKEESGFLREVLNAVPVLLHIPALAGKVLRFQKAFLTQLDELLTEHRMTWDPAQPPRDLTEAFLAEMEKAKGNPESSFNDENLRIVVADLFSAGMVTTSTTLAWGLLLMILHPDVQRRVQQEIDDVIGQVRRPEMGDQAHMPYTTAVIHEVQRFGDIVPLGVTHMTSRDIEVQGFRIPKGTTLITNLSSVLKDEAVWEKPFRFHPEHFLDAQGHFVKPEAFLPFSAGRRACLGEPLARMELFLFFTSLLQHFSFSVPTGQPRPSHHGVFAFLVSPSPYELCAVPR
# [24] = biological target: Voltage-gated inwardly rectifying potassium channel KCNH2 (Homo sapiens, UniProt Q12809); experiment: Inhibition of human ERG expressed in CHO cells by patch clamp method; type: cell-based
# Sequence of Voltage-gated inwardly rectifying potassium channel KCNH2 (Q12809 whole entry): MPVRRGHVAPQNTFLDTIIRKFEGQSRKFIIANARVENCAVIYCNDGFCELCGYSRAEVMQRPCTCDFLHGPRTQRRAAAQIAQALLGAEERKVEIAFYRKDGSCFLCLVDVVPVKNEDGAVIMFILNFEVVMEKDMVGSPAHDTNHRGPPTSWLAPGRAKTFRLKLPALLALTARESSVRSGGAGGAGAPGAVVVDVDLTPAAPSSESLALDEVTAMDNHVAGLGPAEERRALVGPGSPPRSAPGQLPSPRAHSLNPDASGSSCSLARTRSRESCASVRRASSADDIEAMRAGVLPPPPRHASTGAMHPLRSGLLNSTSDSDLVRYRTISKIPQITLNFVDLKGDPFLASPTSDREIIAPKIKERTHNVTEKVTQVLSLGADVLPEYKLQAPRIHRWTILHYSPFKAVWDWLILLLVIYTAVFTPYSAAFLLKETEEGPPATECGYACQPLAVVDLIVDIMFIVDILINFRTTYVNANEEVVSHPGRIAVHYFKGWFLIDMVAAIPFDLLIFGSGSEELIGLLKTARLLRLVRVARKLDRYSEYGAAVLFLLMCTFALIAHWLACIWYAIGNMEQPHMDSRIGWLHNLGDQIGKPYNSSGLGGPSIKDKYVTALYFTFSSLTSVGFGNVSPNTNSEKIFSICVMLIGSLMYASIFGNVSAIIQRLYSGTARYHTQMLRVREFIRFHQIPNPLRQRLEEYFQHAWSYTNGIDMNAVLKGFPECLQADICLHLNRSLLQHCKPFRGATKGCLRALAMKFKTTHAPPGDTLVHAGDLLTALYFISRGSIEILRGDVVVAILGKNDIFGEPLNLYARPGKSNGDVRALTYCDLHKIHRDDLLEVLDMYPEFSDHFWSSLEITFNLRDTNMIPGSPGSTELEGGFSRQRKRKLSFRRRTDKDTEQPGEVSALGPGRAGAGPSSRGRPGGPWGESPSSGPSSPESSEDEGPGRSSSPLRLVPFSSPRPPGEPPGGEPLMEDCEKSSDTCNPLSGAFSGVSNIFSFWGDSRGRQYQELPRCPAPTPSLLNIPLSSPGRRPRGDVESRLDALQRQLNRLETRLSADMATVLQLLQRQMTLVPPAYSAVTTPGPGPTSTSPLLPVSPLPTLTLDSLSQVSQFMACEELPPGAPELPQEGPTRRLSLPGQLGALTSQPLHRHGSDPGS
# [25] = tested on: HGC-27; type: functional, Homo sapiens
# [26] = tested on: BGC-823; type: functional, Homo sapiens
# [27] = tested on: SGC-7901; type: functional, Homo sapiens
# [28] = tested on: MGC-803; type: functional, Homo sapiens
# [29] = tested on: SK-HEP1; type: functional, Homo sapiens
# [30] = tested on: Bel-7402; type: functional, Homo sapiens
# [31] = tested on: SMMC-7721; type: functional, Homo sapiens
bioavailability [1] [%],clearance [2] [mL/min/kg],CLhep predicted at 1 µM [3] [mL/min/kg],Activity [4] [%],Vd [6],AUC [7] [ng·h/mL],half-life [8] [h],Cmax [9] [ng/mL],Tmax [10] [h],CLhep predicted at 1 µM [11] [mL/min/kg],Compound,further results
–,–,36,100,–,–,–,–,–,6,CN1C[C@H](C(=O)Nc2ccc(Cl)cc2)[C@@H](c2ccc(/C=C/C(=O)Nc3ccccc3N)cn2)C1 (racemic),bioavailability [12]: 19%; Vd [13]: 4 L; clearance [14]: 79 mL/min/kg; AUC [15]: 204 ng·h/mL; half-life [16]: 4.6 h; Cmax [17]: 60 ng/mL; Tmax [18]: 0.17 h
71,49,33,117,–,–,–,–,–,–,Nc1ccccc1NC(=O)/C=C/c1ccc(C(NCCO)C(=O)Nc2ccc(C(F)(F)F)cc2)cc1 (racemic),solubility [5]: 5 µg/mL
58,20,24,100,4.1,7100,15,957,0.25,11,Nc1ccccc1NC(=O)/C=C/c1ccc([C@H]2CN(CCO)C[C@@H]2C(=O)Nc2ccc(Cl)cc2)cc1 (racemic),IC50 [19]: 26 µM; IC50 [20]: 10 µM; IC50 [21]: 3 µM; IC50 [22]: 2 µM; IC50 [23]: 2 µM; IC50 [24]: 15 µM
–,–,34,250,–,–,–,–,–,5,CN1C[C@H](C(=O)Nc2ccc(F)cc2)[C@@H](c2ccc(/C=C/C(=O)Nc3ccccc3N)cc2)C1 (racemic),bioavailability [12]: 95%; Vd [13]: 16 L; clearance [14]: 127 mL/min/kg; AUC [15]: 624 ng·h/mL; half-life [16]: 5 h; Cmax [17]: 170 ng/mL; Tmax [18]: 2 h

# Further lines, the compound ahead of its results:
Compound,bioavailability [1] [%],clearance [2] [mL/min/kg],CLhep predicted at 1 µM [3] [mL/min/kg],Activity [4] [%],Vd [6],AUC [7] [ng·h/mL],half-life [8] [h],Cmax [9] [ng/mL],Tmax [10] [h],CLhep predicted at 1 µM [11] [mL/min/kg],further results
Nc1ccccc1NC(=O)/C=C/c1ccc(C(C(=O)Nc2ccc(Br)cc2)N2CC[C@H](O)C2)cc1 (stereo partly specified),13,8,52,150,–,–,–,–,–,–,solubility [5]: 5 µg/mL
CN(C)[C@H]1CCN(C(C(=O)Nc2ccc(C(F)(F)F)cc2)c2ccc(/C=C/C(=O)Nc3ccccc3N)cc2)C1 (stereo partly specified),21,67,34,216,–,–,–,–,–,–,solubility [5]: 610 µg/mL
Nc1ccccc1NC(=O)/C=C/c1ccc(C(NCCN2CCOCC2)C(=O)Nc2ccc(C(F)(F)F)cc2)cc1 (racemic),11,122,78,100,–,–,–,–,–,–,solubility [5]: 32 µg/mL
Nc1ccccc1NC(=O)/C=C/c1ccc([C@H]2CN(C3CCOCC3)C[C@@H]2C(=O)Nc2ccc(Cl)cc2)cc1 (racemic),23,39,44,220,5.6,1000,4.9,315,0.17,12,–
CC(C)N1C[C@H](C(=O)Nc2ccc(Cl)cc2)[C@@H](c2ccc(/C=C/C(=O)Nc3ccccc3N)cc2)C1 (racemic),100,86,38,230,32,2080,5.4,331,2,–,–
CC(C)(O)CN1C[C@H](C(=O)Nc2ccc(Cl)cc2)[C@@H](c2ccc(/C=C/C(=O)Nc3ccccc3N)cc2)C1 (racemic),100,33,34,230,3.7,5650,6.5,1100,1,14,IC50 [19]: 7 µM; IC50 [20]: 7 µM; IC50 [21]: 4 µM; IC50 [22]: 3 µM; IC50 [23]: 0.7 µM
CC(C)(C)N1C[C@H](C(=O)Nc2ccc(Cl)cc2)[C@@H](c2ccc(/C=C/C(=O)Nc3ccccc3N)cc2)C1 (racemic),59,60,20,160,31,813,6.8,113,2,8,–
CC(C)(CO)N1C[C@H](C(=O)Nc2ccc(Cl)cc2)[C@@H](c2ccc(/C=C/C(=O)Nc3ccccc3N)cc2)C1 (racemic),12,27,40,260,6.6,743,1.1,337,2,12,–
CN1C[C@H](C(=O)Nc2ccc(F)c(F)c2)[C@@H](c2ccc(/C=C/C(=O)Nc3ccccc3N)cc2)C1 (racemic),29,53,46,180,7.2,911,4,262,1,–,–
Nc1ccccc1NC(=O)c1ccc(CNC(=O)OCc2cccnc2)cc1 [ENTINOSTAT],–,–,–,–,–,–,–,–,–,–,GI90 [25]: >30 µM; GI90 [26]: 7.1 µM; GI90 [27]: 2.5 µM; GI90 [28]: 8.9 µM; GI90 [29]: 13 µM; GI90 [30]: 8 µM; GI90 [31]: 11 µM
